Results on four compounds are retold here after paper PMC6648853 (ACS Omega, 2019).

Read-outs that look alike come from different tables or passages of the source. Marks after values point to notes of the source that are not given here.

The subject of one data set is HL-60. Particulars: read-out: cytotoxicity class (GI50); HL-60, leukemia/lymphoma; cited from earlier work.
Data set [1] relates to MCR-5. The note with it: read-out: cytotoxicity class (GI50); cited from earlier work.
Another data set concerns Molt-3. The note with it: read-out: cytotoxicity class (GI50); Molt-3, leukemia/lymphoma; cited from earlier work.
The test system of another data set is MV-3. The note with it: read-out: cytotoxicity class (GI50); cited from earlier work.
Another data set relates to AGS. The note with it: read-out: cytotoxicity class (GI50), gastric; cited from earlier work.
The test system of a further data set is PaCa-2. The note with it: read-out: cytotoxicity class (GI50); cited from earlier work.
For another data set, the system named is MEL-1. The note with it: read-out: cytotoxicity class (GI50); MEL-1, leukemia/lymphoma; cited from earlier work.
The test system of a further data set is NCI-H460. As to the kind of experiment: MTT assay, NCI-H460. It is filed as cell-based, human. The note with it: for GI50: Homo sapiens, NCI-H460, 72 h, read-out: GI50 (50% cell growth inhibition). The method, boiled down: (§1)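 Cells were grown in RPMI 1640 with 10% FBS and penicillin–streptomycin at 37 °C in 5% CO2. The P-gp-overexpressing NCI-H460/R line was derived from NCI-H460 by stepwise doxorubicin (5–100 nM, 3 months). Test compound (2.5–50 μM) ran 72 h, then MTT (1 mg/mL) 4 h at 37 °C. Formazan was dissolved in DMSO and read at 540 nm. Viability was relative to untreated cells, giving GI50. At least two independent experiments were run in triplicate. Paclitaxel served as positive control.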
A general note: Tetrazolium assays rely on reduction of a dye to a coloured formazan, in cell work by metabolically active cells.

A further data set relates to NCI-H460/R. Description: MTT assay, NCI-H460/R. The data set is classed as cell-based. Particulars: Homo sapiens, NCI-H460, 72 h, read-out: GI50 (50% cell growth inhibition). The method, boiled down: as §1
The next data set concerns MDA-MB-231. As to the kind of experiment: sulfurhodamine B. It is filed as cell-based. The note with it: Homo sapiens, MDA-MB-231, 48 h, read-out: GI50 (50% cell growth inhibition). The method, boiled down:
(§2)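 Cells were kept at 37 °C in 5% CO2 with 10% FBS and penicillin–streptomycin. MDA-MB-231 were grown in DMEM, the others in RPMI 1640. Cells were seeded at 5.0 × 10^3/well and left 24 h before serial dilutions of test compound (1.85–150 μM) for 48 h. Cells were fixed with 10% TCA, stained with 0.4% SRB and washed with 1% acetic acid. Bound dye was dissolved in 10 mM Tris (pH 10.5) and read at 510 nm. Doxorubicin served as positive control.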

Data set [2] has as its system MCR-5. Description: MTT assay, MCR-5 normal lung cells. Particulars: Homo sapiens, MCR5, 72 h, read-out: GI50 (50% cell growth inhibition). The data set is classed as cell-based. A digest of the protocol:
as §1

The test system of a further data set is MCF-7. As to the kind of experiment: sulfurhodamine B. The note with it: Homo sapiens, MCF7, 48 h, read-out: GI50 (50% cell growth inhibition). It is filed as cell-based. A digest of the protocol:
as §2

Another data set has as its system HCT116. As to the kind of experiment: sulfurhodamine B. The data set is classed as cell-based. Particulars: Homo sapiens, HCT-116, 48 h, read-out: GI50 (50% cell growth inhibition). The method, boiled down:
as §2

As to `CC(C)C1=C(O)C(=O)C2=C(CC[C@H]3C(C)(C)CCC[C@]23C)C1=O` [R1 = H, R2 = H, R3 = OH, royleanone], the GI50 is greater than 30 µM in the data set with HL-60; 10 to 30 µM in the data set on MCR-5 [1]; 10 to 30 µM in the data set with Molt-3; greater than 30 µM in the data set on MV-3; greater than 30 µM in the data set on AGS; greater than 30 µM in the data set on PaCa-2. For the same compound, the GI50 in the data set on MEL-1 was greater than 30 µM.

On to `O=C(/C=C/c1ccc(O)c(O)c1)O[C@H](Cc1ccc(O)c(O)c1)C(=O)O` [(1), rosmarinic acid], for which the GI50 with NCI-H460, with NCI-H460/R, with MDA-MB-231 and in the data set on MCR-5 [2] was greater than 100 µM throughout.

Regarding `COc1cccc2c1C(=O)c1c(O)c3c(c(O)c1C2=O)C[C@@](O)(C(=O)CO)C[C@@H]3O[C@H]1C[C@H](N)[C@H](O)[C@H](C)O1` [DOX, Doxorubicin], the GI50 was 0.072 µM with MDA-MB-231, 0.16 µM in the data set with MCF-7 and 0.125 µM with HCT116.

For the compound `CC(=O)O[C@H]1C(=O)[C@@]2(C)[C@H]([C@H](OC(=O)c3ccccc3)[C@]3(O)C[C@H](OC(=O)[C@H](O)[C@@H](NC(=O)c4ccccc4)c4ccccc4)C(C)=C1C3(C)C)[C@]1(OC(C)=O)CO[C@@H]1C[C@@H]2O` [PCX, Paclitaxel], the GI50 in the data set with NCI-H460 is 0.0006 µM; in the data set with NCI-H460/R, 0.117 µM; in the data set with MCR-5 [2], 0.523 µM. In the data set with NCI-H460 (MCR-5 vs NCI-H460, MTT assay), the “Selectivity index, SI = GI50(MCR-5)/GI50(NCI-H460)” value was “PCX 872***”.
